Test results as given in paper PMC3966491 (Chemical biology & drug design, 2013).

Columns and labels:
[1] = biological target: AKT1 (PKB alpha) (Homo sapiens, UniProt P31749); experiment: AKT1 in vitro kinase assay; type: biochemical
In short: (§1)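 Z′-LYTE assay. Enzyme per 10 μL reaction: AKT1 0.34–7.65 ng, AKT2 1–40 ng, or AKT3 0.56–8.3 ng. Reaction contained 2 μM Ser/Thr 06 peptide, ATP at Km, 50 mM HEPES pH 7.5, 0.01% BRIJ-35, 10 mM MgCl2 and 1 mM EGTA. After 1 h, Development Reagent A (1:2048) protease cleaved non-phosphorylated peptide. Read-out was the coumarin 445 nm/fluorescein 520 nm emission ratio; curves were fitted.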

[2] = biological target: T1, CHUK (IKK alpha) (Homo sapiens, UniProt O15111); experiment: IKKα; type: biochemical; conditions: for IKKα in vitro kinase inhibition (in words): stated for IKKs
T1 sequence (O15111 1-745): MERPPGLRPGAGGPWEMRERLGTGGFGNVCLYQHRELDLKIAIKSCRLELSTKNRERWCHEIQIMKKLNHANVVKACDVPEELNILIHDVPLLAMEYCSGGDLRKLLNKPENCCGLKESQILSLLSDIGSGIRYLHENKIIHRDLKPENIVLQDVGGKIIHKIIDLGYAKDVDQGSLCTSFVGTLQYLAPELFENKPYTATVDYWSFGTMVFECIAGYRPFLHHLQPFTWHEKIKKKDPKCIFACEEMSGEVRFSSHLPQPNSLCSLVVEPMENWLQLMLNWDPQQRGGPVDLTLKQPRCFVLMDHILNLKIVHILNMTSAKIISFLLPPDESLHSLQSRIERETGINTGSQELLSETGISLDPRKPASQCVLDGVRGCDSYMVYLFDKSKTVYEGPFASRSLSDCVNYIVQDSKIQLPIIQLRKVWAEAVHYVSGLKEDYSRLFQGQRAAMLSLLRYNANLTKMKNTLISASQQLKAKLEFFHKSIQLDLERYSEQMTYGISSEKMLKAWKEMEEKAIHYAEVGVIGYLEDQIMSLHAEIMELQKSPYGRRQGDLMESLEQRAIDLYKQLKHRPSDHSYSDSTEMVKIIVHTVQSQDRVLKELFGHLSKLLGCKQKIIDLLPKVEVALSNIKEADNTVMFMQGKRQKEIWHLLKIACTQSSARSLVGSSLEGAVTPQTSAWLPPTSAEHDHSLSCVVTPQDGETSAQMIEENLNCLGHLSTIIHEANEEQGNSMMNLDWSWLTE
In short: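 ADAPTA ADP-detection format. Detection mix added EDTA (stop), europium-labelled anti-ADP antibody and Alexa Fluor 647 ADP tracer; ADP formation was taken from the emission ratio. Where noted, IC50 was predicted from % inhibition at 1 μM test compound, mean of two experiments.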

[3] = biological target: T2, IKBKB (IKK beta) (Homo sapiens, UniProt O14920); experiment: IKKβ; type: biochemical; conditions: for IKKβ in vitro kinase inhibition (in words): stated for IKKs
T2 sequence (O14920 1-756): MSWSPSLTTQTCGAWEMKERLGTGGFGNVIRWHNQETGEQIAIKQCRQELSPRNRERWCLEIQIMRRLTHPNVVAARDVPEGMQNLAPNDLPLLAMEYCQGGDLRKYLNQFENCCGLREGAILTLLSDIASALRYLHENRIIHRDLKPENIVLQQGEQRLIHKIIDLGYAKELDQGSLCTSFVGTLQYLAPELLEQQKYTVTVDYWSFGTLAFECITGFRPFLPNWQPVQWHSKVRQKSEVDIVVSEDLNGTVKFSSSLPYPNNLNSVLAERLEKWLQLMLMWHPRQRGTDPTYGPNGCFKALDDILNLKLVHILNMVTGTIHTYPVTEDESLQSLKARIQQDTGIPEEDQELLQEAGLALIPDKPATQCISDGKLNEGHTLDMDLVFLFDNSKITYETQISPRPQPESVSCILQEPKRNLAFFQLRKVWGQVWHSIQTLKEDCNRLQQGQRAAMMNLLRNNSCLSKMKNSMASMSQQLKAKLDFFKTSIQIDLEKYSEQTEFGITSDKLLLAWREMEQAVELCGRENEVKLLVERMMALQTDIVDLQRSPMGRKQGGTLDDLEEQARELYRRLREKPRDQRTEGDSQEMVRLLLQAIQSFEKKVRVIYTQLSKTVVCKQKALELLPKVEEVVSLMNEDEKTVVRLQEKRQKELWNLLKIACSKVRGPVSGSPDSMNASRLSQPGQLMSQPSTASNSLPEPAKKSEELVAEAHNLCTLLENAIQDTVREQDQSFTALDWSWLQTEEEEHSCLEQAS
In short: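 Z′-LYTE format. Development used Reagent B (1:64) protease; read-out was the coumarin 445 nm/fluorescein 520 nm emission ratio. Where noted, IC50 was predicted from % inhibition at 10 μM test compound, mean of two experiments.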

[4] = biological target: AKT2 (PKB beta) (Homo sapiens, UniProt P31751); experiment: AKT2 in vitro kinase assay; type: biochemical
AKT2 (PKB beta), sequence (P31751 whole entry): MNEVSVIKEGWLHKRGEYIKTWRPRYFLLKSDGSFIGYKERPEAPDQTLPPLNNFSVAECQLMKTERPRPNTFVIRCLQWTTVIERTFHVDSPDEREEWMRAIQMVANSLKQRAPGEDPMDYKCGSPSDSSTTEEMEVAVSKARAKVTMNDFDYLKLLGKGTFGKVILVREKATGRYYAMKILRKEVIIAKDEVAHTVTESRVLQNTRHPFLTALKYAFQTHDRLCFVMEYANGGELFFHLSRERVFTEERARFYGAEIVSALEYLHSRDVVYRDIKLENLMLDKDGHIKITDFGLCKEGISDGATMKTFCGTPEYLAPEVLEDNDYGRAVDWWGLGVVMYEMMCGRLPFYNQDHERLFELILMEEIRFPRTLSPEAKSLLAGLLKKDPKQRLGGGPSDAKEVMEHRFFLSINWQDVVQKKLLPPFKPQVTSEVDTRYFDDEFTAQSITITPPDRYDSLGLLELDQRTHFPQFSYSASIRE
In short: as §1

[5] = biological target: AKT3 (PKB gamma) (Homo sapiens, UniProt Q9Y243); experiment: AKT3 in vitro kinase assay; type: biochemical
AKT3 (PKB gamma), sequence (Q9Y243 whole entry): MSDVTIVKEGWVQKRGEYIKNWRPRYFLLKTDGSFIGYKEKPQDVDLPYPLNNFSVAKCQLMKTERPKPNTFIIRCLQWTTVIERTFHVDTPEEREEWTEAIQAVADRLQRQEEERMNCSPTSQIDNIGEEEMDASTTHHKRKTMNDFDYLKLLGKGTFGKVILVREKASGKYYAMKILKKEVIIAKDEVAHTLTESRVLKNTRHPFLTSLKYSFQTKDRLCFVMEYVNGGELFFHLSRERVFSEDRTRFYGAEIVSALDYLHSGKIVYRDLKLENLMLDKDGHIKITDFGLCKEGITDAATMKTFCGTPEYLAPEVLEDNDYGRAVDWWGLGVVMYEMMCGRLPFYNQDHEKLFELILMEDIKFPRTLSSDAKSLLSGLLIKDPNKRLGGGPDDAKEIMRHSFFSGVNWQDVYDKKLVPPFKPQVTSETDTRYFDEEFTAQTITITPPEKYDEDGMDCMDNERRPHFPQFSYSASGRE
In short: as §1

[6] = in vitro plasma stability; type: in vitro ADME
[7] = in vitro microsomal stability; type: in vitro ADME

AKT1 (PKB alpha), sequence (P31749 whole entry): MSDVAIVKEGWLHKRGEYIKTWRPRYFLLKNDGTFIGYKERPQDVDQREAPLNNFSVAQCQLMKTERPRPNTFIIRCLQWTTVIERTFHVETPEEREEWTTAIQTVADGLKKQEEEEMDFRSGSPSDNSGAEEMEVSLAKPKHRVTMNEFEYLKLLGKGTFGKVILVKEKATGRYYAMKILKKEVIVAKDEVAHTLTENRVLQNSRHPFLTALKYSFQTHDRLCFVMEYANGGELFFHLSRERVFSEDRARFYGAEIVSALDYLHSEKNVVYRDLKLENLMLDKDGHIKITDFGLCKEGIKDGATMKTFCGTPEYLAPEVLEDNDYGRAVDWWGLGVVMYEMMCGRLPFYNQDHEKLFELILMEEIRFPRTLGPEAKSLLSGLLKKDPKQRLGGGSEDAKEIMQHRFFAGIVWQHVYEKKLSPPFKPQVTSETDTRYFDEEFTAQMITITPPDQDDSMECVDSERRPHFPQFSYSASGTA

Row | SMILES | IC50 [1] | IC50 [2] | IC50 [3] | also measured
1 | O=C(/C=C/c1nc2ccccc2[nH]1)c1c(-c2ccccc2)c2ccccc2[nH]c1=O [compound 43, (E)-3-(3-(1H-benzo[d]imidazol-2-yl)acryloyl)-4-phenylquinolin-2(1H)-one] | 5.2 µM | – | – | –
2 | O=C(/C=C/c1nc2cc(F)c(F)cc2[nH]1)c1c(-c2ccc(F)c(F)c2)c2cc(F)ccc2[nH]c1=O [compound 54, (E)-3-(3-(5,6-difluoro-1H-benzo[d]imidazol-2-yl)acryloyl)-4-(3,4-difluorophenyl)-6-fluoroquinolin-2(1H)-one] | 44.5 µM | 7.2 µM | 16.4 µM | –
3 | O=C(/C=C/c1nc2ccccc2[nH]1)c1c(-c2ccccc2)c2cc(Br)ccc2[nH]c1=O [compound 44, (E)-3-(3-(1H-benzo[d]imidazol-2-yl)acryloyl)-6-bromo-4-phenylquinolin-2(1H)-one] | 4.48 µM | 6.02 µM | 5.6 µM | IC50 [4]: 1.72 µM; IC50 [5]: 8.85 µM
4 | O=C(/C=C/c1nc2cc(F)c(F)cc2[nH]1)c1c(-c2ccc(F)cc2)c2cc(Cl)ccc2[nH]c1=O [compound 49, (E)-6-chloro-3-(3-(5,6-difluoro-1H-benzo[d]imidazol-2-yl)acryloyl)-4-(4-fluorophenyl)quinolin-2(1H)-one] | 30.4 µM | 7.12 µM | 15.4 µM | –
5 | COc1ccc(-c2c(C(=O)/C=C/c3nc4cc(F)c(F)cc4[nH]3)c(=O)[nH]c3ccc(Cl)cc23)cc1 [compound 52, (E)-6-chloro-3-(3-(5,6-difluoro-1H-benzo[d]imidazol-2-yl)acryloyl)-4-(4-methoxyphenyl)quinolin-2(1H)-one] | > 50 µM | – | – | –
6 | O=C(/C=C/c1nc2ccccc2[nH]1)c1c(O)nc2ccc(Cl)cc2c1-c1ccccc1 [compound 1, (E)-3-(3-(1H-benzo[d]imidazol-2-yl)acryloyl)-6-chloro-4-phenylquinolin-2(1H)-one] | 6.22 µM | 3.85 µM | 2.3 µM | IC50 [4]: 4.24 µM; IC50 [5]: 10.9 µM; plasma stability [6]: favorable; microsomal stability [7]: favorable
7 | O=C(/C=C/c1nc2cc(F)c(F)cc2[nH]1)c1c(-c2ccc(F)cc2)c2cc(F)ccc2[nH]c1=O [compound 48, (E)-3-(3-(5,6-difluoro-1H-benzo[d]imidazol-2-yl)acryloyl)-6-fluoro-4-(4-fluorophenyl)quinolin-2(1H)-one] | 15.9 µM | 13.1 µM | 16 µM | –
8 | O=C(NCc1nc2ccccc2[nH]1)c1c(-c2ccccc2)c2cc(Cl)ccc2[nH]c1=O [compound 58, N-((1H-benzo[d]imidazol-2-yl)methyl)-6-chloro-2-oxo-4-phenyl-1,2-dihydroquinoline-3-carboxamide] | – | – | – | AKT1 in vitro inhibition (in words) [1]: completely inactive; IKKα in vitro kinase inhibition (in words) [2]: completely inactive; IKKβ in vitro kinase inhibition (in words) [3]: completely inactive
9 | O=C(/C=C/c1nc2cc(F)c(F)cc2[nH]1)c1c(-c2ccc(F)c(F)c2)c2cc(Cl)ccc2[nH]c1=O [compound 55, (E)-6-chloro-3-(3-(5,6-difluoro-1H-benzo[d]imidazol-2-yl)acryloyl)-4-(3,4-difluorophenyl)quinolin-2(1H)-one] | > 50 µM | 12.1 µM | 17.8 µM | –
10 | O=C(/C=C/c1nc2cc(F)c(F)cc2[nH]1)c1c(-c2ccc(Cl)cc2)c2cc(Cl)ccc2[nH]c1=O [compound 51, (E)-6-chloro-4-(4-chlorophenyl)-3-(3-(5,6-difluoro-1H-benzo[d]imidazol-2-yl)acryloyl)quinolin-2(1H)-one] | > 50 µM | – | – | –
11 | CCOc1ccc(-c2c(C(=O)/C=C/c3nc4cc(F)c(F)cc4[nH]3)c(=O)[nH]c3ccc(Cl)cc23)cc1 [compound 53, (E)-6-chloro-3-(3-(5,6-difluoro-1H-benzo[d]imidazol-2-yl)acryloyl)-4-(4-ethoxyphenyl)quinolin-2(1H)-one] | > 50 µM | – | – | –
12 | O=C(/C=C/c1nc2cc(Br)ccc2[nH]1)c1c(-c2ccccc2)c2cc(Cl)ccc2[nH]c1=O [compound 41, (E)-3-(3-(5-bromo-1H-benzo[d]imidazol-2-yl)acryloyl)-6-chloro-4-phenylquinolin-2(1H)-one] | 14 µM | – | – | –
13 | Cc1ccc2[nH]c(/C=C/C(=O)c3c(-c4ccccc4)c4cc(Cl)ccc4[nH]c3=O)nc2c1 [compound 40, (E)-6-chloro-3-(3-(5-methyl-1H-benzo[d]imidazol-2-yl)acryloyl)-4-phenylquinolin-2(1H)-one] | 43.3 µM | 8.03 µM | 9.6 µM | IC50 [4]: 5 µM; IC50 [5]: 8.4 µM
14 | O=C(CCc1nc2ccccc2[nH]1)c1c(-c2ccccc2)c2cc(Cl)ccc2[nH]c1=O [compound 59, 3-(3-(1H-benzo[d]imidazol-2-yl)propanoyl)-6-chloro-4-phenylquinolin-2(1H)-one] | – | – | – | AKT1 in vitro inhibition (in words) [1]: completely inactive; IKKα in vitro kinase inhibition (in words) [2]: completely inactive; IKKβ in vitro kinase inhibition (in words) [3]: completely inactive
15 | Cn1c(=O)c(C(=O)/C=C/c2nc3cc(F)ccc3[nH]2)c(-c2ccccc2)c2cc(Cl)ccc21 [compound 46, (E)-6-chloro-3-(3-(5-fluoro-1H-benzo[d]imidazol-2-yl)acryloyl)-1-methyl-4-phenylquinolin-2(1H)-one] | 17.2 µM | – | – | –
16 | Cc1ccc2[nH]c(=O)c(C(=O)/C=C/c3nc4ccccc4[nH]3)c(-c3ccccc3)c2c1 [compound 45, (E)-3-(3-(1H-benzo[d]imidazol-2-yl)acryloyl)-6-methyl-4-phenylquinolin-2(1H)-one] | 6.26 µM | 29.1 µM | 7.9 µM | IC50 [5]: 5.53 µM
17 | Cc1ccc(-c2c(C(=O)/C=C/c3nc4cc(F)c(F)cc4[nH]3)c(=O)[nH]c3ccc(Cl)cc23)cc1 [compound 50, (E)-6-chloro-3-(3-(5,6-difluoro-1H-benzo[d]imidazol-2-yl)acryloyl)-4-(p-tolyl)quinolin-2(1H)-one] | > 50 µM | – | – | –
18 | Cn1c(/C=C/C(=O)c2c(-c3ccccc3)c3cc(Cl)ccc3[nH]c2=O)nc2ccccc21 [compound 39, (E)-6-chloro-3-(3-(1-methyl-1H-benzo[d]imidazol-2-yl)acryloyl)-4-phenylquinolin-2(1H)-one] | > 100 µM | – | – | AKT1 in vitro inhibition (in words) [1]: inactive
